Data from ChEMBL document CHEMBL3085682, “Santacruzamate A, a potent and selective histone deacetylase inhibitor from the Panamanian marine cyanobacterium cf. Symploca sp” (J Nat Prod, 2013).
Where “and” joins values, the source holds several entries; their conditions need not be identical. Equal entries are not always repeated. Calls of active or inactive are those of the source. The rule behind the calls is not given here.

Assays:
[1] = biological target: T1, Histone deacetylase 4 (Homo sapiens, UniProt P56524); assay: Inhibition of human recombinant HDAC4 at 1 uM after 30 mins by fluorescence assay
T1 sequence (P56524 whole entry): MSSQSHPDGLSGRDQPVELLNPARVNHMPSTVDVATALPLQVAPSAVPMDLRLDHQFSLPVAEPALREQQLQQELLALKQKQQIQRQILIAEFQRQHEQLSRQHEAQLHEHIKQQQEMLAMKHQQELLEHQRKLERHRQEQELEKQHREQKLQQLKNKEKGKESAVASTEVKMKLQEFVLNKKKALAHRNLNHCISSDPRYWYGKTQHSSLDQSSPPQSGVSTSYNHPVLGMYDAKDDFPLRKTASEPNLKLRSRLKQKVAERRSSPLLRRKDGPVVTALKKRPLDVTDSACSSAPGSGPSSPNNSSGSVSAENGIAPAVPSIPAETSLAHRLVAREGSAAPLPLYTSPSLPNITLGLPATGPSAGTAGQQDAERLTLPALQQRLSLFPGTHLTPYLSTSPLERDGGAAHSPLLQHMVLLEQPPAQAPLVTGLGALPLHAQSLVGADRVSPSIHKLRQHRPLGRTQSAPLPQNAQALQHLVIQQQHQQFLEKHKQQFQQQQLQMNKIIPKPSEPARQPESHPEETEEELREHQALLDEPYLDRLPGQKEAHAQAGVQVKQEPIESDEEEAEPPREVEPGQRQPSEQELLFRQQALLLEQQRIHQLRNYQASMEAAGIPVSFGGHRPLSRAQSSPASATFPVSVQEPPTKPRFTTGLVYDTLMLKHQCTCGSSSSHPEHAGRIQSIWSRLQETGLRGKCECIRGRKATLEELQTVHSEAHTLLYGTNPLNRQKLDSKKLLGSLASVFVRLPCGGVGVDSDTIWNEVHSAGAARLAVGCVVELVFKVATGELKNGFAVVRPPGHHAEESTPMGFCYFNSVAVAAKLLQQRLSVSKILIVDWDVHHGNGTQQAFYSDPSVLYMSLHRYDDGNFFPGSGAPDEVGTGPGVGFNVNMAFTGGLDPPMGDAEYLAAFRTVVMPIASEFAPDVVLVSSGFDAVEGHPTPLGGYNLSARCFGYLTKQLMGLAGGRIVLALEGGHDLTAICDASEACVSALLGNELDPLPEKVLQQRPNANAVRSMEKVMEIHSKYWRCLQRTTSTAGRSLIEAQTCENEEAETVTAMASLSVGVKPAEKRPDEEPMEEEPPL
Outline: (§1)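 Human recombinant HDAC isozyme with fluorogenic kit substrate, incubated with inhibitor 30 min at 37 °C. Deacetylation stopped by developer containing trichostatin A (1 μM final), then 15 min at room temperature. Fluorescence read at excitation 360 nm, emission 460 nm; percent inhibition, IC50 from nonlinear regression over varying concentrations; SAHA control.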

[2] = Cytotoxicity against human HDF after 72 hrs by MTS-PMS assay; details: HDF cells
Outline: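 Dermal fibroblasts cultured in DMEM/F-12 with 40% FBS and 1% pen/strep; 5000 cells/well allowed to adhere 24 h at 37 °C, 5% CO2, then treated in triplicate at varying concentrations for 72 h. Antiproliferative readout by MTS–PMS; GI50 fitted by nonlinear regression; SAHA positive control.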

[3] = system: HCT-116; assay: Cytotoxicity against human HCT116 cells after 96 hrs by MTS-PMS assay; type: functional
[4] = system: HuT78; assay: Cytotoxicity against human HUT78 cells after 72 hrs by MTS-PMS assay; type: functional
Outline: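 HuT-78 maintained in Iscove's modified Dulbecco's medium, 20% FBS, 1% pen/strep, 1% L-glutamine; seeded in log phase at 50 000 cells/well, held 4 h at 37 °C, 5% CO2, then dosed in triplicate over a concentration range for 72 h. MTS–PMS readout; GI50 by nonlinear regression; SAHA positive control.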

[5] = biological target: T2, Protein deacetylase HDAC6 (Homo sapiens, UniProt Q9UBN7); assay: Inhibition of human recombinant HDAC6 after 30 mins by fluorescence assay
T2 sequence (Q9UBN7 whole entry): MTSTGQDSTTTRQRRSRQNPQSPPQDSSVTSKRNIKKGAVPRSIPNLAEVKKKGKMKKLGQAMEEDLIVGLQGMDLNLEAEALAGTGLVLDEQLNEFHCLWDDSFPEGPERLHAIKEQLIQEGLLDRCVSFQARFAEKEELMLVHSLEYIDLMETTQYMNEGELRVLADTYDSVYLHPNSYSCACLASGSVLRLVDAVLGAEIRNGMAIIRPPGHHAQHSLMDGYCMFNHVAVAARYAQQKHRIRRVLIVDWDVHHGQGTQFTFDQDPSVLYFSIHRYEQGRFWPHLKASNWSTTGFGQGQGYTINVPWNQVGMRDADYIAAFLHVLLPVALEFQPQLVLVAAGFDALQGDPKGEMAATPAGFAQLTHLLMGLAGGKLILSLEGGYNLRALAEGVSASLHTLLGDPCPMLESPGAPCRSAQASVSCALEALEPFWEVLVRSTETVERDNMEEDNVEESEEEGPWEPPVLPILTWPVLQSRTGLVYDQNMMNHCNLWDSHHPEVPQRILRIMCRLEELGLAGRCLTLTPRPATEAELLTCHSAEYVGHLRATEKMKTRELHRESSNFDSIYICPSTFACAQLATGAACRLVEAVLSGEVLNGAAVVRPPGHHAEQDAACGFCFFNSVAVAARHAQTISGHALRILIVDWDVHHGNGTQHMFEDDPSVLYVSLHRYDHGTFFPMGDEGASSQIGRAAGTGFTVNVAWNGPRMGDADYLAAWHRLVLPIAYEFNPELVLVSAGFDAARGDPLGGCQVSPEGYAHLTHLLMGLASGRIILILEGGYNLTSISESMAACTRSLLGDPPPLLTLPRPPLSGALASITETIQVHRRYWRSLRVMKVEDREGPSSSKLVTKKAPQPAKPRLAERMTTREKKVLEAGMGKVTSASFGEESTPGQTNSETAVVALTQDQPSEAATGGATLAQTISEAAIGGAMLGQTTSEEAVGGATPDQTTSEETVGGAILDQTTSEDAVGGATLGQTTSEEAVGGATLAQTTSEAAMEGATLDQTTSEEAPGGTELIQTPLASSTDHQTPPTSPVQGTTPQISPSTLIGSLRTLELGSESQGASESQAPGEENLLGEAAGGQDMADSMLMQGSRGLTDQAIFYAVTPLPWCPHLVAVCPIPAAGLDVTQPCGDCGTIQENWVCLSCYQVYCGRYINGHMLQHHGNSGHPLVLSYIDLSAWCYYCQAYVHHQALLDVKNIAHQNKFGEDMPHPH

[6] = biological target: T1, Histone deacetylase 4; assay: Inhibition of human recombinant HDAC4 after 30 mins by fluorescence assay; outline: as §1
[7] = biological target: Histone deacetylase 2 (Homo sapiens, UniProt Q92769); assay: Inhibition of human recombinant HDAC2 after 30 mins by fluorescence assay
Chain of Histone deacetylase 2 (Q92769 whole entry): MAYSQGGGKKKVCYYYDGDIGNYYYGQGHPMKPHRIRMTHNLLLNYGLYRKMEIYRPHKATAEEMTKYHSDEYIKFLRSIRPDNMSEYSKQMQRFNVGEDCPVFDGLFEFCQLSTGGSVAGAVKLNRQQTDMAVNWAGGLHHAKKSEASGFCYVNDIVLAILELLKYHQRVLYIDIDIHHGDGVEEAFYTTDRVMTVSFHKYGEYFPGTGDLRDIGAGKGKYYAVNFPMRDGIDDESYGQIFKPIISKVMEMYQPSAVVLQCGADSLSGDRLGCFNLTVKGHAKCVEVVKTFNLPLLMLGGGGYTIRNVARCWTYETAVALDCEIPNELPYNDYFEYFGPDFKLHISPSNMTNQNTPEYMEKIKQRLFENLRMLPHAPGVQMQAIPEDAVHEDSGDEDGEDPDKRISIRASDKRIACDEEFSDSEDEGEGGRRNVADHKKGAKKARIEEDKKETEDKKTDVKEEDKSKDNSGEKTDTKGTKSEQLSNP

[8] = system: HCT-116; assay: Ratio of IC50 for human HCT116 cells to IC50 for human HUT78 cells; type: functional

Row | Compound | inhibition [1] | GI50 at 72 h [2] [µM] | GI50 ([3]; Homo sapiens, HCT-116, 96 h) [µM] | GI50 ([4]; Homo sapiens, HuT78, 72 h) [nM] | IC50 [5] | IC50 [6] [nM] | IC50 [7] | Ratio IC50 [8] | GI50 [3] [µM] | GI50 [4] [nM]
1 | O=C(CCCC(=O)NCCc1ccccc1)NO | Active | > 100 | 2.3 | 700 | 386 nM | > 1000 | 3.5 nM |  |  | 
2 | CCOC(=O)NCCCC(=O)NCCc1ccccc1 | Active | > 100 | 28.3 | 1300 | 433 nM and 434 nM | > 1000 | 0.112 nM and 0.119 nM | 20 | 29.4 | 1400
